Screening results deposited in PubChem by Sanford-Burnham Center for Chemical Genomics.
hIAP inh: blocks human intestinal alkaline phosphatase | P09923 | purified IAP, CDP-Star luminescence, 30 min | inhibition, % at 10 µM | 330,000 tested, 0.12% active | AID 2544;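 active = inhibition reaching a set limit with compound at 10 µM in the primary screen, cut at about 35% in these data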;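 also: plate controls were DMSO wells with enzyme for no effect and no-enzyme buffer wells for full effect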
Target sequence (P09923 whole entry, looked up): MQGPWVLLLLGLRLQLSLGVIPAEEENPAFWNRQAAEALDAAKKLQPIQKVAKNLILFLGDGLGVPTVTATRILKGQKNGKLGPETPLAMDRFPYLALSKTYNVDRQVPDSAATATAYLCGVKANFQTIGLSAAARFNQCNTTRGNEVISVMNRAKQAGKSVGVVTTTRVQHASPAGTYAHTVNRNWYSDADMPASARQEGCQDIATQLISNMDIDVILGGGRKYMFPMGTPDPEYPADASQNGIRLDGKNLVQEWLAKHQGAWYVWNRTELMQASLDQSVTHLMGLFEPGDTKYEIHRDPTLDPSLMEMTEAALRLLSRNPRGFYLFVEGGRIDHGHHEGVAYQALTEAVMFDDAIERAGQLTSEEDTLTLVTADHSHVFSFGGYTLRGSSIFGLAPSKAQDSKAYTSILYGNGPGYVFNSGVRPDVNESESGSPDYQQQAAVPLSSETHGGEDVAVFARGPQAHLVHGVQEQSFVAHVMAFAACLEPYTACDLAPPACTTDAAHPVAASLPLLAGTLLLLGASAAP
hIAP act: increases human intestinal alkaline phosphatase activity | P09923 | purified human IAP, CDP-Star luminescence, 30 min; active compounds read high; 1 = vehicle-only enzyme, 0 = enzyme-free background | activation factor at 10 µM | 330,000 tested, 0.16% active | AID 2524;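 active = activation factor of the enzyme at least 2-fold when tested at 20 µM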
bIAP inhibitor: blocks bovine intestinal alkaline phosphatase activity | purified bovine IAP, CDP-star luminescence, 30 min | inhibition, % at 20 µM | 190,000 tested, under 10 active | AID 1019;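 active = over 50% inhibition of intestinal alkaline phosphatase at 20 µM in the single-dose screen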
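Assay system – bovine IAP enzyme · Quantity – bovine IAP at 1/65,000,000 final dilution · Detection – CDP-star luminescence signal · Times – 30 min reaction at room temperature · Also added – CDP-star substrate at 30 µM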
mIAP activ: increases mouse intestinal alkaline phosphatase activity; muIAP, CDP-Star luminescence, 30 min; active compounds read high; 1 = vehicle-only enzyme signal, 0 = enzyme-free wells; activation factor at 10 µM; 330,000 tested, 0.24% active; AID 2805;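 active = activation factor of at least 2 at 20 µM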
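System: Mouse IAP enzyme | Also added: CDP-Star substrate | Dosing: Compounds dispensed in DMSO | Schedule: 30 min enzyme-substrate-compound incubation at room temperature | Technique: Chemiluminescence readout | Control set: DMSO-only wells and no-enzyme negative control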
mIAP block: mouse IAP inhibition; inhibition, % at 10 µM; purified mouse IAP, CDP-Star luminescence, 30 min; 330,000 tested, 0.2% active;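 active = inhibition of at least 40% at 10 µM in the primary screen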;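 also: plate controls were DMSO with enzyme for no effect and no enzyme wells for full effect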
bIAP activator: increases bovine intestinal alkaline phosphatase activity. purified bovine IAP, CDP-star luminescence, 30 min; active compounds read high; fold of DMSO-control signal, blank-subtracted. activation factor at 20 µM. 200,000 tested, 0.17% active;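 active = activation factor of 2 or more at 20 µM, a signal rise over negative controls twice the positive control's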
* = called active by the depositor. In the library only some 0.79% were active in any assay of this set; here they are far more common.

`CCCSc1cc(NCCOC(=O)CCC)c([N+](=O)[O-])c2nonc12` gave hIAP inh 9, hIAP act 0.91, mIAP activ 0.83, mIAP block 17 and bIAP activator 0.4.
For COC(=O)c1ccc(NC(=O)Nc2ccc(OC)c(OC)c2)cc1 the results were hIAP inh -32, hIAP act 1.3, bIAP inhibitor -22, mIAP activ 1.6, mIAP block -57 and bIAP activator 1.2.
CCOC(=O)C1CCN(C(=O)C2(NC(=O)Nc3ccccc3Cl)CCCCC2)CC1 was read as hIAP inh -12, hIAP act 1.1, bIAP inhibitor -249, mIAP activ 1.2, mIAP block -23 and bIAP activator 3.5*.
C=C1CCN([C@@H](CC(C)C)C(=O)NCc2ccc(Cl)cc2)S(=O)(=O)c2ccccc21 was read as hIAP inh 12, hIAP act 0.88, mIAP activ 0.54 and mIAP block 46*.
`OCCC1CN(Cc2ccon2)CCN1Cc1ccc(F)c(F)c1` (configuration not stated) gave hIAP inh -14, hIAP act 1.1, bIAP inhibitor 5, mIAP activ 1, mIAP block -4 and bIAP activator 1.
For COC(CNC(=O)CNC(=S)N(CCCN1CCOCC1)Cc1cccs1)OC the results were hIAP inh -28, hIAP act 1.3, bIAP inhibitor 8, mIAP activ 1.2, mIAP block -18 and bIAP activator 0.9.
For COCCCC1CCN(C(=O)C2CCC(=O)N(CC3CCCCC3)C2)CC1 (configuration not stated) the results were hIAP inh -44, hIAP act 1.4, mIAP activ 0.95 and mIAP block 5.
For CN(Cc1ccccc1)C(=O)c1[nH]cnc1C(=O)NCc1ccccc1 the results were hIAP inh -23, hIAP act 1.2, mIAP activ 0.94 and mIAP block 6.
CCOC(=O)c1ccc(NC(=O)NCc2ccc(OC)cc2)cc1 was read as hIAP inh 2, hIAP act 0.98, bIAP inhibitor -6, mIAP activ 2.2*, mIAP block -119 and bIAP activator 1.1.
O=C(Oc1c(Br)cc([N+](=O)[O-])cc1Br)c1cccnc1 was read as hIAP inh -133, hIAP act 2.3*, bIAP inhibitor -3, mIAP activ 1, mIAP block 0 and bIAP activator 1.
Screening CCSc1nnc(NC(=O)CCNC(=O)c2ccccc2Cl)s1 returned hIAP inh -2, hIAP act 1, mIAP activ 1 and mIAP block -3.
Screening COc1cccc(-c2cccc(NC(=O)C3CCN(Cc4ccc(CO)o4)CC3)c2)c1 returned hIAP inh 8, hIAP act 0.92, mIAP activ 0.97 and mIAP block 3.
For N#Cc1c(NC(=O)CSc2ncnc3sccc23)oc(-c2ccco2)c1-c1ccco1 the results were hIAP inh 12, hIAP act 0.88, bIAP inhibitor -2, mIAP activ 0.3, mIAP block 70* and bIAP activator 1.
Screening Cc1ccc(C)c(N=Cc2cc3c(cc2[N+](=O)[O-])OCO3)c1 returned hIAP inh 4, hIAP act 0.96, bIAP inhibitor 8, mIAP activ 0.67, mIAP block 33 and bIAP activator 0.9.
Cc1nn(C)cc1/C=N/NC(=O)Cn1nnc(N)n1 was read as hIAP inh 10, hIAP act 0.9, mIAP activ 1 and mIAP block -2.
For COc1cccc(C(O)c2nc3ccccc3n2C(C)C)c1OC (configuration not stated) the results were hIAP inh -25, hIAP act 1.2, mIAP activ 1 and mIAP block -4.
Screening Cc1csc2c(N3CCN(C(=O)Nc4ccc(Cl)c(Cl)c4)CC3)ncnc12 returned hIAP inh -43, hIAP act 1.4, mIAP activ 2.4* and mIAP block -139.
COc1cc(NC(=O)CN(c2ccc(C)cc2)S(=O)(=O)c2c(C)noc2C)cc(OC)c1 was read as hIAP inh -20, hIAP act 1.2, mIAP activ 1.8 and mIAP block -81.
C[C@@H](NC(=O)/C(C#N)=C/c1ccc(O)c(O)c1)c1ccccc1 was read as hIAP inh 32, hIAP act 0.68, mIAP activ 0.76 and mIAP block 24.
For OCc1nc2ccccc2n1C/C=C/c1ccccc1 the results were hIAP inh -14, hIAP act 1.1, bIAP inhibitor -125, mIAP activ 1, mIAP block -2 and bIAP activator 2.2*.
Screening O=c1oc2cc([N+](=O)[O-])ccc2nc1/C=C(\O)c1cccc(Br)c1 returned hIAP inh 23, hIAP act 0.77, mIAP activ 0.82 and mIAP block 18.
`O=C(N1CCN(c2ccccc2F)CC1)C1(c2cccs2)CCOCC1` gave hIAP inh 7, hIAP act 0.93, bIAP inhibitor -275, mIAP activ 1, mIAP block -3 and bIAP activator 3.7*.
Screening c1ccc(-c2nnc(-c3ccccc3)o2)cc1 returned hIAP inh 13, hIAP act 0.87, bIAP inhibitor 2, mIAP activ 1, mIAP block -1 and bIAP activator 1.
For Cc1cc([N+](=O)[O-])nn1CC(=O)Nc1ccc(F)cc1 the results were hIAP inh 1, hIAP act 0.99, bIAP inhibitor 0, mIAP activ 1, mIAP block -1 and bIAP activator 1.
S=C(Nc1ccc(Cl)c(Cl)c1)NC1CCN(Cc2ccccc2)CC1 was read as hIAP inh -17, hIAP act 1.2, bIAP inhibitor 5, mIAP activ 2.2*, mIAP block -115 and bIAP activator 0.9.
COc1ccccc1NS(=O)(=O)c1cc(NC(=O)Nc2ccc(Cl)cc2Cl)ccc1N1CCCCC1 was read as hIAP inh -11, hIAP act 1.1, bIAP inhibitor 5, mIAP activ 3.4*, mIAP block -244 and bIAP activator 0.9.
Screening N#Cc1cc2c(nc1SCc1cccc(Cl)c1)CCCCC2 returned hIAP inh -2, hIAP act 1, bIAP inhibitor 26, mIAP activ 0.59, mIAP block 41* and bIAP activator 0.7.
Nn1c(-c2ccccc2Cl)nnc1-c1ccccc1Cl was read as hIAP inh 5, hIAP act 0.95, bIAP inhibitor -157, mIAP activ 1, mIAP block -1 and bIAP activator 2.6*.
